# Data reported in ChEMBL document CHEMBL3875170, “2-Methyl-4/5-nitroimidazole derivatives potentiated against sexually transmitted Trichomonas: Design, synthesis, biology and 3D-QSAR study” (Eur J Med Chem, 2016).
# Activity calls are given as the source filed them. The rule behind the calls is not given here.
# Columns and labels:
# Trichomonas vaginalis [1] = test: Potency index, ratio of metronidazole MIC to compound MIC for metronidazole sensitive Trichomonas vaginalis ATCC 33592; format: functional
# [2] = Selectivity index, ratio of IC50 for human HeLa cells to MIC for metronidazole sensitive Trichomonas vaginalis ATCC 33592; format: toxicity, cell-based; settings: read-out: Selectivity Index
# In short: (§1)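 SI is HeLa IC50 divided by parasite MIC. HeLa cells seeded at 2 × 10⁴/well in triplicate in DMEM with 10% FCS, 24 h at 37 °C in 5% CO2. Medium then replaced with compound dilutions (0.05% DMSO controls) for 24 h. Viability by MTT read at OD540; IC50 is the concentration killing 50% of cells. MIC from 48 h trypan blue parasite killing in TYM.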
# Trichomonas vaginalis [3] = test: Potency index, ratio of metronidazole MIC to compound MIC for metronidazole resistant Trichomonas vaginalis ATCC 50143; format: functional
# Trichomonas vaginalis [4] = test: Antiparasitic activity against metronidazole resistant Trichomonas vaginalis ATCC 50143 after 48 hrs by trypan blue exclusion assay; format: functional; settings: ATCC 50143, 48 h
# In short: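 T. vaginalis trophozoites ([…]), log phase, grown in TYM with 10% FCS, vitamin mix and penicillin/streptomycin at 37 °C. Test agents from DMSO stocks serially diluted in TYM; DMSO/TYM vehicle controls. Anaerobic incubation at 37 °C with microscopic viability checks from 3 to 48 h by trypan blue exclusion. MIC is the lowest concentration killing all cells by 48 h. Repeated three times.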
# [5] = Selectivity index, ratio of IC50 for human HeLa cells to MIC for metronidazole resistant Trichomonas vaginalis ATCC 50143; format: toxicity, cell-based; settings: read-out: Selectivity Index; in short: as §1
# Trichomonas vaginalis [6] = test: Antiparasitic activity against metronidazole sensitive Trichomonas vaginalis ATCC 33592 after 48 hrs by trypan blue exclusion assay; format: functional; settings: ATCC 33592, 48 h
# [7] = Cytotoxicity against human HeLa cells after 24 hrs by MTT assay; format: toxicity, cell-based
# In short: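 HeLa cells seeded at 2 × 10⁴ per well in DMEM with 10% FCS, in triplicate, and held 24 h at 37 °C in 5% CO₂. Exposed to compound dilutions for 24 h; controls received 0.05% DMSO. MTT in PBS pH 7.4 added, formazan dissolved in DMSO, OD540 read. IC50 taken as the concentration killing 50% of cells.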
# Trichomonas vaginalis [8] = test: Antiparasitic activity against Trichomonas vaginalis in po dosed mouse assessed as size of abscess at 100 mg/kg, po administered daily for 7 days measured 7 days post last dose (reference value: 113 mm'2); format: functional
# In short: (§2)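 Six-week-old mice inoculated subcutaneously in the left hind flank with 50 µL of 2 × 10⁶ saline-washed trophozoites/mL grown in TYM. Abscess confirmed by palpation at day 7 and by fine-needle biopsy. Oral dosing in gum acacia at 50 or 100 mg/kg daily; controls received vehicle. Abscess size measured longitudinally each day and area calculated; n = 3 per group.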
# Trichomonas vaginalis [9] = test: Antiparasitic activity against Trichomonas vaginalis in po dosed mouse assessed as size of abscess at 50 mg/kg, po administered daily for 5 days measured 5 days post last dose (reference value: 120 mm'2); format: functional; in short: as §2
# [10] = AUClast in Sprague Dawley rat at 50 mg/kg, po; format: ADME, organism-based; parameters: dose 50 mg/kg, route oral, time 0 - last; settings: in vivo
# In short: (§3)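 Overnight-fasted (12–16 h) rats, n = 4 per time point, given a single oral dose of 50 mg/kg as a 12.5 mg/mL suspension in 1% w/v gum acacia and water. Blood sampled at set times up to 24 h; serum stored at −80 °C. Analysis by LC-MS/MS in positive-ion MRM mode with phenacetin as internal standard; parameters derived by non-compartmental analysis. Values are means of four rats.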
# [11] = Cmax in Sprague Dawley rat at 50 mg/kg, po; format: ADME, organism-based; parameters: dose 50 mg/kg, route oral; settings: in vivo; in short: as §3
# Trichomonas vaginalis [12] = test: Antiparasitic activity against Trichomonas vaginalis in po dosed mouse assessed as size of abscess at 100 mg/kg, po administered daily for 5 days measured 5 days post last dose (reference value: 120 mm'2); format: functional; in short: as §2
# [13] = Half life in Sprague Dawley rat at 50 mg/kg, po; format: ADME, organism-based; settings: in vivo; in short: as §3
# Trichomonas vaginalis [14] = test: Antiparasitic activity against Trichomonas vaginalis in po dosed mouse assessed as size of abscess at 50 mg/kg, po administered daily for 7 days measured 7 days post last dose (reference value: 113 mm'2); format: functional; in short: as §2
# Trichomonas vaginalis [15] = test: Antiparasitic activity against Trichomonas vaginalis assessed as decrease in parasite free thiol levels at MIC after 24 hrs by fluorometric thiol detector-based fluorescence microscopic method; format: functional
# In short: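 Cells pelleted (700 × g, 10 min, 4 °C), washed 2–3 times in PBS, then stained 5 min in the dark with fluorometric thiol detector (pre-diluted 100×). Imaged by epifluorescence microscopy, UV-1A filter, with equal exposure times for all samples.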
# [16] = Tmax in Sprague Dawley rat at 50 mg/kg, po; format: ADME, organism-based; settings: in vivo; in short: as §3
# [17] = Clearance in Sprague Dawley rat at 50 mg/kg, po; format: ADME, organism-based; settings: in vivo; in short: as §3
# [18] = Volume of distribution at steady state in Sprague Dawley rat at 50 mg/kg, po; format: ADME, organism-based; settings: in vivo; in short: as §3
Compound,Ratio (Trichomonas vaginalis [1]),selectivity ratio [2],Ratio (Trichomonas vaginalis [3]),MIC (Trichomonas vaginalis [4]) [µM],selectivity ratio [5],MIC (Trichomonas vaginalis [6]) [µM],IC50 at 24 h [7] [mM],Activity (Trichomonas vaginalis [8]) [mm2],Activity (Trichomonas vaginalis [9]),AUClast [10] [ng·h/mL],Cmax [11] [ng/mL],Activity (Trichomonas vaginalis [12]),half-life [13] [h],Activity (Trichomonas vaginalis [14]) [mm2],Activity (Trichomonas vaginalis [15]),Tmax [16] [h],CL [17] [mL/min/kg],Vdss [18] [L/kg]
Cc1ncc([N+](=O)[O-])n1CC(O)CSC(=S)N1CCN(C(=O)OC(C)(C)C)CC1 (racemic),<=2.4,39,<=12.7,70.2,9,17.6,0.689,,,,,,,,,,,
CCCCN1CCN(C(=S)SCC(O)Cn2c([N+](=O)[O-])cnc2C)CC1 (racemic),<=2.4,122,<=12.7,31.2,61,15.6,1.91,,,,,,,,,,,
Cc1ncc([N+](=O)[O-])n1CC(O)CSC(=S)N1CCN(c2ccccc2)CC1 (racemic),2.4,> 584,<=12.7,37.1,> 135,8.55,> 5,0.785,1 - 5 mm2,149.1,35.2,1 - 5 mm2,5,1.55,Active,4,272,80.6
CCN1CCN(CC(O)Cn2c([N+](=O)[O-])cnc2C)CC1 (racemic),<=2.4,407,<=12.7,105,47,12.1,4.94,,,,,,,,,,,
Cc1ncc([N+](=O)[O-])n1CC(O)CN1CCN(c2ccccn2)CC1 (racemic),<=2.4,101,<=12.7,72.2,25,18.1,1.83,,,,,,,,,,,
Cc1ncc([N+](=O)[O-])n1CC(O)CN1CCN(c2cccc(Cl)c2Cl)CC1 (racemic),<=2.4,> 265,<=12.7,151,> 33,18.9,> 5,,,,,,,,,,,
Cc1ncc([N+](=O)[O-])n1CC(O)Cn1ccnn1 (racemic),<=2.4,> 416,<=12.7,99.2,> 50,12.4,> 5,,,,,,,,,,,
Cc1ncc([N+](=O)[O-])n1CCO [METRONIDAZOLE],,> 238,,365,> 13,21.1,> 5,,1 - 5 mm2,,,,,1.57,,,,
